Shown are actives, neighbours in structure and some others; about 2.5% of the full set was active somewhere.
HTRA1 inhibitor – inhibitors of human serine peptidase HTRA1. inhibition, % at 5.96 µM. recombinant HTRA1, FP-rhodamine activity-based probe, fluorescence polarization. 340,000 compounds, 0.5% hits. AID 504803; in the data active = inhibition above about 36%
SIAE primary – inhibitors of human sialic acid acetylesterase SIAE | SIAE FP-Rh probe binding, fluorescence polarization | Q9HAT2 | inhibition, % at 9.66 µM | 370,000 compounds, 0.69% hits | AID 1053197;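 active = inhibition above a cutoff: mean of compounds within the control limits plus 3 SD of those, cut at about 17% in these data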
ABHD4 inh – inhibitors of mouse ABHD4; inhibition, % at 8.92 µM; AID 720543; purified mABHD4, FP-Rh probe fluorescence polarization; Q8VD66; 370,000 compounds, 0.54% hits;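 active = inhibition exceeding the mean over every tested compound plus 3 SD, cut at about 30% in these data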
Target sequence (Q8VD66 whole entry, looked up): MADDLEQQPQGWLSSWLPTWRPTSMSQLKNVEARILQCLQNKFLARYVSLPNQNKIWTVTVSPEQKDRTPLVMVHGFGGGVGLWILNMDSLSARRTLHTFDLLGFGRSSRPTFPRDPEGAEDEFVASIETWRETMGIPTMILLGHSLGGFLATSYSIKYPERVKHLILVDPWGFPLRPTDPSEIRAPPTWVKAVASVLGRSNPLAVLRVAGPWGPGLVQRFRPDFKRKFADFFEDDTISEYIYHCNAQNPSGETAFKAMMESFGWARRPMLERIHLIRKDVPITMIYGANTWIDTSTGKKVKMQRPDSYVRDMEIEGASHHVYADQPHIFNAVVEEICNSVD
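Test system: mABHD4 protein; Read-out basis: % inhibition; Incubation: 45 min + 60 min at 25 °C; Repeats: single replicate; Technique: fluorescence polarization with parallel and perpendicular emission, 525/598 nm; Compound: 8.92 µM, single dose; Benchmarks: full inhibition S159A mutant plus DMSO, zero as sample-well median.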
TCR CD3 inh – blocks the human TCR-CD3 interaction; TAMRA-labeled TCR probe fluorescence, biochemical; inhibition, % at 9.4 µM; 360,000 compounds, 0.37% hits;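 also: recombinant mutant TCR 2C K166C tagged with TAMRA read by polarization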
PRMT1 FP inh – blocks human protein arginine methyltransferase 1. inhibition, % at 2.79 µM. Q99873. recombinant PRMT1, activity-based probe fluorescence polarization. AID 652257. 370,000 compounds, 1.3% hits;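 active = inhibition above about 21% made by adding two undisclosed values, limit read from the data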
Target sequence (Q99873 whole entry, looked up): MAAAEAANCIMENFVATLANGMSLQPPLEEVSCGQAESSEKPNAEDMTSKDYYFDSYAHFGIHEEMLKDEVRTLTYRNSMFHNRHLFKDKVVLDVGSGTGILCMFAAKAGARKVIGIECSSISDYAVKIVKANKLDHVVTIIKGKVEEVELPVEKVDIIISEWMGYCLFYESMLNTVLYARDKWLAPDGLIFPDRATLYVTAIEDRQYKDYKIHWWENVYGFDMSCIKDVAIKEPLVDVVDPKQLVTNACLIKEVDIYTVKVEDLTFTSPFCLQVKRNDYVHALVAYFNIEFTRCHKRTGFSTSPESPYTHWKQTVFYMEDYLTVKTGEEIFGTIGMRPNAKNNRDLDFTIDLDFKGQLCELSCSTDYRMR
HTRA1 inh conf – HTRA1 (human) inhibition, confirmation; recombinant HTRA1, FP-rhodamine activity-based probe, fluorescence polarization; shares compounds with HTRA1 inhibitor; 1,600 compounds, 66% hits; inhibition, % at 5.96 µM; AID 540248;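 active = mean inhibition over three repeats above a set limit taken from the earlier primary screen, cut at about 37% in these data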;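 also: inhibitors block probe binding so polarization drops and inhibition rises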
BSA TAMRA ctr – BSA probe counter-screen for TCR-CD3 inhibitors; shares compounds with TCR CD3 inh; TAMRA-labeled BSA probe fluorescence counterscreen; inhibition, % at 9.4 µM; 1,200 compounds, 10% hits; AID 652035; in the data active = inhibition above about 23%
TCR-CD3 inh conf – confirmation of human TCR-CD3 interaction inhibitors; 1,200 compounds, 48% hits; AID 652036; shares compounds with TCR CD3 inh; TAMRA-labeled TCR probe fluorescence binding assay; inhibition, % at 9.4 µM
PRMT1 inh conf – PRMT1 (human) inhibition, FP confirmation | shares compounds with PRMT1 FP inh | recombinant His-PRMT1, activity-based probe fluorescence polarization | inhibition, % at 2.79 µM | 3,300 compounds, 42% hits | AID 687036;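 active = mean inhibition across replicates above the hit cutoff derived for the earlier primary screen, cut at about 22% in these data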
ABHD4 confirm – ABHD4 (mouse) inhibition, FP confirmation | shares compounds with ABHD4 inh | purified mABHD4, FP-Rh probe fluorescence polarization | inhibition, % at 8.92 µM | 1,800 compounds, 55% hits;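 active = mean inhibition across replicates above the hit cutoff set in the primary screen, cut at about 30% in these data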
SIAE confirm – human SIAE inhibition, confirmation; shares compounds with SIAE primary; 2,300 compounds, 13% hits; inhibition, % at 9.66 µM; SIAE FP-Rh activity-based probe, fluorescence polarization;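 active = mean inhibition of the replicates above the hit cutoff set in the primary screen, cut at about 17% in these data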;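 also: inhibitors lower polarization as more probe stays unbound to SIAE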
Numbers stand for hits; – = inactive; · = no result given; + = active, no number. Rule as the data show it, unless noted: active = inhibition above about 19%; inactive = the rest.

SMILES | HTRA1 inhibitor | SIAE primary | ABHD4 inh | TCR CD3 inh | PRMT1 FP inh | HTRA1 inh conf | ABHD4 confirm | SIAE confirm | others
CCC(=O)NC(c1ccc(Cl)cc1Cl)c1ccc2cccnc2c1O (stereo unspecified) | 74 | 19 | – | – | – | 73 | · | –
Nc1[nH]n(-c2ccccc2)c(=O)c1N=Nc1ccc2ncsc2c1 | 36 | – | 48 | – | 23 | – | 65 | ·
CCOC(=O)[C@@]12CCCC=C1N(CCc1ccc(Cl)cc1)C(=O)[C@H]2CC(=O)NCCc1ccccc1OC | · | – | – | · | – | · | · | ·
Nc1c(-c2ccccc2)nc2ncccn12 | · | – | – | – | – | · | · | ·
Cn1c(=O)c(Nc2ccc(O)cc2)c2c3c(cccc31)C(=O)c1ccccc1-2 | 78 | 26 | 74 | – | 105 | 86 | 65 | – | PRMT1 inh conf=32
CCCC(=Nc1ccc(N)cc1)C1=C(O)C(C(=O)OC)C(C)(C)CC1=O (stereo unspecified) | 61 | 35 | 79 | 67 | – | 59 | – | – | BSA TAMRA ctr=–;TCR-CD3 inh conf=–
CCOc1cc(N2CCOCC2)c(OCC)cc1NC(C)C(=O)N1CCN(CC)CC1 (stereo unspecified) | 41 | 27 | 41 | 31 | – | – | · | – | BSA TAMRA ctr=–;TCR-CD3 inh conf=–
COc1ccc(O)c(/C=N/NC(=S)Nc2cccc(S(=O)(=O)N(C)C)c2)c1 | 38 | 33 | – | – | – | – | · | –
CN(/N=C\c1ccc(O)c(O)c1)c1nc(-c2ccccc2)cc(-c2ccccc2)n1 | 39 | 35 | 34 | – | – | 66 | 123 | –
CN(C(=O)COC(=O)/C=C/c1ccc2ccccc2n1)C1CCS(=O)(=O)C1 (stereo unspecified) | – | – | – | – | – | · | · | ·
O=C(NCc1ccccc1)C1CCN(c2nc(-c3ccc(Br)cc3)cs2)CC1 | · | – | – | · | – | · | · | ·
Cc1ccc(C(C)C)c(OCC(=O)NC(=S)Nc2ccccc2N2CCOCC2)c1 | – | – | – | – | – | · | · | ·
N#C/C(=C/c1ccc(N2CCCCC2)o1)C(=O)Nc1ccc2ccccc2c1 | 37 | 21 | – | – | – | 40 | · | –
Cc1ccccc1CN1CCCCC(NC(=O)c2ccc(Br)cc2)C1=O (stereo unspecified) | · | – | – | · | – | · | · | ·
Oc1c(Cl)cc(Cl)cc1/C=N/NC(=S)NC1CC2C=CC1C2 (stereo unspecified) | 52 | 20 | 39 | 23 | – | 54 | 41 | 21 | BSA TAMRA ctr=–;TCR-CD3 inh conf=28
O=C(/C=C1\NC2(CCCC2)Cc2ccccc21)C(=O)N/N=C/c1ccc(O)c(O)c1 | 79 | 29 | 32 | 28 | – | 63 | – | –
CCOc1ccc(Nc2ccc(N)c(S(=O)(=O)O)c2)cc1 | 93 | 21 | 107 | 42 | 36 | 53 | 55 | – | BSA TAMRA ctr=–;TCR-CD3 inh conf=21;PRMT1 inh conf=–
Oc1ccc(/C=N/Nc2cc(N3CCCC3)nc(N3CCCC3)n2)cc1O | 58 | 22 | 35 | 33 | – | 140 | 40 | ·
CCOc1ccccc1N1CC(C(=O)Nc2ccccc2N2CCOCC2)CC1=O (stereo unspecified) | – | – | – | – | – | · | · | ·
C[C@@H]1CN(C(=O)OC(C)(C)C)CCN1c1ccc(N2CCS(=O)(=O)CC2)c(C#N)c1 | · | – | – | – | – | · | · | ·
Cc1cc(O)cc(=O)n1-c1cccc(F)c1 | · | – | – | – | – | · | · | ·
CC(=O)c1c(C)[nH]c(C(=O)Nc2ccccc2C)c1C | · | – | – | · | – | · | · | ·
COCCCNC(=O)C[C@H]1C[C@@]2(C(=O)OC)C(=C[C@H](C(C)C)O[C@@H]2C2CC2)N(Cc2ccccc2)C1=O | · | – | – | – | – | · | · | ·
N#C/C(=C/c1ccc(O)c(O)c1)c1nc2ccccc2[nH]1 | 65 | 29 | 58 | 36 | 42 | 94 | 65 | 51 | BSA TAMRA ctr=–;TCR-CD3 inh conf=48;PRMT1 inh conf=37
N#Cc1cccc(NC(=O)CSc2sc3c(O)cc(=O)[nH]c3c2C#N)c1 | – | – | – | – | – | · | · | ·
SMILES | HTRA1 inhibitor | SIAE primary | ABHD4 inh | TCR CD3 inh | PRMT1 FP inh | HTRA1 inh conf | ABHD4 confirm | SIAE confirm | others
CCN(CC)c1ccc(C=Nn2c(-c3cc(C)[nH]n3)n[nH]c2=S)cc1 | · | – | – | · | – | · | · | ·
COc1cc2nc(Nc3ccc(C)c(Cl)c3)nc(N)c2cc1OC | 36 | 58 | 42 | – | – | 46 | 66 | 62
CC(=O)NC(c1ccc(C)cc1)c1cc(Cl)c2cccnc2c1O (stereo unspecified) | 62 | 20 | – | – | – | 76 | · | –
CCN(CCO)C(=O)c1ccc2oc(Cc3ccc(Cl)cc3)nc2c1 | – | – | – | – | – | · | · | ·
CN=C1SC(CC(=O)NCCc2ccc(OC)c(OC)c2)C(=O)N1C (stereo unspecified) | – | – | – | – | – | · | · | ·
COc1ccc(S[C@]2(C(=O)N3CCN(c4ncccn4)CC3)CC(=O)N(c3ccc(OC)cc3)[C@@H]2c2ccc(OC)cc2)cc1 | · | – | – | · | – | · | · | ·
Nc1ccc(N2CCN(CCCCN3C(=O)C4CCCN4C3=O)CC2)cc1 (stereo unspecified) | 38 | 31 | 81 | – | – | – | – | –
COc1cc(C(=O)N2CCC(N3CCCCCC3)CC2)cc(OC)c1OC | – | – | – | – | – | · | · | ·
C/C(=C\C(=O)c1cccnc1)Nc1ccc(O)cc1 | 64 | 26 | 72 | 89 | – | – | – | – | BSA TAMRA ctr=–;TCR-CD3 inh conf=–
CC(C)Cn1c(=O)cc(N2CCN(c3cccc(C(F)(F)F)c3)CC2)[nH]c1=O | · | – | – | · | – | · | · | ·
Cc1c(/C=N\NC(=O)C2COc3ccccc3O2)c2ccccc2n1C (stereo unspecified) | – | – | – | – | – | · | · | ·
CN1C(=O)C(c2cn(C)c3ccccc23)(c2cn(C)c3ccccc23)c2ccccc21 | · | – | – | · | – | · | · | ·
Cc1cc2c(N)cccc2nn1 | 101 | 142 | 168 | + | 44 | – | 116 | 65
COC(=O)/C(=C/Nc1ccc(O)cc1)[N+](=O)[O-] | 45 | 25 | 94 | 99 | 47 | – | – | – | BSA TAMRA ctr=–;TCR-CD3 inh conf=–
CNC(=O)[C@@H](NC(=O)[C@H](CC(C)C)[C@H](O)C(=O)NO)C(C)(C)C | · | – | – | · | – | · | · | ·
O=C1c2cccc(Cl)c2C(=O)c2c1cccc2N1CCCC1 | 65 | – | 66 | – | – | 65 | 85 | ·
CCCCCCCCCCOC(=O)Cn1c(COc2cccc(C)c2)[n+](C)c2ccccc21 | 38 | – | 32 | – | – | – | 38 | ·
COc1cccc(-n2c(SCc3cc(=O)oc4cc(O)c(O)cc34)nc3ccccc3c2=O)c1 | 67 | 32 | – | 19 | – | 76 | · | – | BSA TAMRA ctr=–;TCR-CD3 inh conf=32

Bioassay records as filed in PubChem BioAssay.
